Measured values: ChEMBL document CHEMBL1287703, “Essential structural features of TNF-α lectin-like domain derived peptides for activation of amiloride-sensitive sodium current in A549 cells” (J Med Chem, 2010)
Calls of active or inactive are those of the source. The rule behind the calls is not given here. Where a SMILES comes first, the peptide text is derived from it. Bridges are numbered along the chain shown (N, C = ends).

Experiments:
Format in all cases: cell-based
A549 [1] = assay: Activation of amiloride-sensitive epithelial sodium channel in human A549 cells up to 480 nM at holding potential -100 to + 100 mV by whole cell patch clamp technique
Method in brief: (§1)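 A549 cells (passages 80–90) were grown in DMEM/F12 with 10% FBS and 1% penicillin-streptomycin, then whole-cell patch-clamped at 19–22°C, 24–48 h after plating. After a 5 min equilibration, Eh was stepped from −100 to +100 mV in 20 mV steps, 1 min each. A 5 min control preceded cumulative bath peptide addition (3.5–480 nM final), with amiloride added at the end. EC50 was fitted at −100 mV.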

A549 [2] = assay: Activation of amiloride-sensitive epithelial sodium channel in human A549 cells at 120 nM at holding potential -100 to + 100 mV by whole cell patch clamp technique; method in brief: as §1
A549 [3] = assay: Activation of tetraethylammonium-sensitive potassium channel in human A549 cells at 120 nM at holding potential -100 mV by whole cell patch clamp technique

| SMILES | Activity (A549 [1]) | Activity (A549 [2]) [%] | Activity (A549 [3]) [%] |
| --- | --- | --- | --- |
| C[C@@H]1NC(=O)CNC(=O)[C@H](CCC(=O)O)NC(=O)[C@@H]2CCCN2C(=O)[C@H]([C@H](C)O)NC(=O)[C@H](CCC(=O)O)NC(=O)[C@H](CCCNC(=N)N)NC(=O)[C@H](CCC(N)=O)NC(=O)CNC(=O)CCCCCCNC(=O)[C@H](Cc2ccc(O)cc2)NC(=O)[C@H](Cc2c[nH]c3ccccc23)NC(=O)[C@@H]2CCCN2C(=O)[C@H](CCCCN)NC(=O)[C@H](C)NC(=O)[C@H](CCC(=O)O)NC1=O | inactive |  |  |
| C[C@@H]1NC(=O)CNC(=O)[C@H](C)NC(=O)[C@@H]2CCCN2C(=O)[C@H](C)NC(=O)[C@H](CCC(=O)O)NC(=O)[C@H](CCCNC(=N)N)NC(=O)[C@H](CCC(N)=O)NC(=O)CNC(=O)[C@@H](N)CSSC[C@@H](C(=O)O)NC(=O)[C@H](Cc2ccc(O)cc2)NC(=O)[C@H](Cc2c[nH]c3ccccc23)NC(=O)[C@@H]2CCCN2C(=O)[C@H](CCCCN)NC(=O)[C@H](C)NC(=O)[C@H](C)NC1=O (H-CGQREAPAGAAAKPWYC-OH; disulfide 1-17) | inactive |  |  |
| C[C@@H]1NC(=O)CNC(=O)[C@H](CCC(=O)O)NC(=O)[C@@H]2CCCN2C(=O)[C@H]([C@H](C)O)NC(=O)[C@H](CCC(=O)O)NC(=O)[C@H](CCCNC(=N)N)NC(=O)[C@H](CCC(N)=O)NC(=O)CNC(=O)[C@@H](N)CSSC[C@@H](C(=O)O)NC(=O)[C@H](Cc2ccc(O)cc2)NC(=O)[C@H](Cc2c[nH]c3ccccc23)NC(=O)[C@@H]2CCCN2C(=O)[C@H](CCCCN)NC(=O)[C@H](C)NC(=O)[C@H](CCC(=O)O)NC1=O |  | 99.4 | 0.6 |
| C[C@@H]1NC(=O)CNC(=O)[C@H](CCC(=O)O)NC(=O)[C@@H]2CCCN2C(=O)[C@H]([C@H](C)O)NC(=O)[C@H](CCC(=O)O)NC(=O)[C@H](CCCNC(=N)N)NC(=O)[C@H](CCC(N)=O)NC(=O)CNC(=O)CCCNC(=O)CNC(=O)[C@H](Cc2ccc(O)cc2)NC(=O)[C@H](Cc2c[nH]c3ccccc23)NC(=O)[C@@H]2CCCN2C(=O)[C@H](CCCCN)NC(=O)[C@H](C)NC(=O)[C@H](CCC(=O)O)NC1=O | inactive |  |  |
| C[C@@H]1NC(=O)CNC(=O)[C@H](CCC(=O)O)NC(=O)[C@@H]2CCCN2C(=O)[C@H]([C@H](C)O)NC(=O)[C@H](CCC(=O)O)NC(=O)[C@H](CCCNC(=N)N)NC(=O)[C@H](CCC(N)=O)NC(=O)CNC(=O)CCCCCNC(=O)CNC(=O)[C@H](Cc2ccc(O)cc2)NC(=O)[C@H](Cc2c[nH]c3ccccc23)NC(=O)[C@@H]2CCCN2C(=O)[C@H](CCCCN)NC(=O)[C@H](C)NC(=O)[C@H](CCC(=O)O)NC1=O | inactive |  |  |
| C[C@@H]1NC(=O)CNC(=O)[C@H](CCC(=O)O)NC(=O)[C@@H]2CCCN2C(=O)[C@H]([C@H](C)O)NC(=O)[C@H](CCC(=O)O)NC(=O)[C@H](CCCNC(=N)N)NC(=O)[C@H](CCC(N)=O)NC(=O)[C@@H](N)CSSC[C@@H](C(=O)O)NC(=O)CNC(=O)CNC(=O)[C@H](CCCCN)NC(=O)[C@H](C)NC(=O)[C@H](CCC(=O)O)NC1=O | inactive |  |  |
